High-throughput results deposited in PubChem BioAssay by several laboratories.
STAT1 blocker = reduces IFN-gamma driven STAT1 reporter signal | NIH 3T3 STAT1-luciferase reporter, luminescence | AID 920 | 200,000 tested, 0.35% active | inhibition, % at 5.5 µM;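 active = inhibition above a set limit, the mean inhibition across all tested compounds plus 3 SD, cut at about 34% in these data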;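 also: 0% = IFN-gamma with DMSO and 100% = IFN-gamma with 300 µM nifuroxazide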
APP 5'UTR act = APP 5'UTR luciferase reporter activation. SH-SY5Y APP 5'UTR luciferase reporter, luminescence; zero percent = DMSO vehicle wells. activation, % at 2 µM. 190,000 tested, 1% active;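 active = activation above a set limit, based on mean plus 3 SD of controls, cut at about 140% in these data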
NF-kB expr up = NF-kB expression increase, human neuronal cells. NF-kB reporter expression; hits give high values. fold change at 12.5 µM. 190,000 tested, 1.6% active; in the data active = fold change above about 3.3
STAT3 inh = STAT3 signaling inhibition. U3A cells, IL-6 STAT3-luciferase reporter, luminescence; host cell line lacks STAT1. inhibition, % at 5.5 µM. 190,000 tested, 0.89% active;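 active = inhibition above the mean inhibition across all screened compounds plus 3 SD, cut at about 44% in these data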;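 also: 0% = DMSO only wells and 100% = 100 µM nifuroxazide control wells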
STAT1 activator = increases IFN-gamma driven STAT1 reporter signal. NIH 3T3 STAT1-luciferase reporter, luminescence; 100% = IFN-gamma alone, no compound. activation (% of control), % at 5.5 µM. 200,000 tested, 2.6% active. AID 932;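 active = activation above the screen-wide mean activation plus 3 SD, cut at about 130% in these data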;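 also: raw ratio to IFN-gamma control signal so 100% means no change and 0% no light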
STAT3 activator = activators of IL-6 induced STAT3 signaling | U3A cells, IL-6 STAT3-luciferase reporter, luminescence; 100% = signal with IL-6 EC80 alone | activation (% of control), % at 5.6 µM | 190,000 tested, 0.91% active;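 active = activation above the screen-wide mean of compound activation plus 3 SD, cut at about 130% in these data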;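 also: 0% = background luminescence of wells with medium and substrate only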
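Detection: reporter luminescence signal / Assay system: STAT1-lacking human U3A cells, STAT3 luciferase reporter / Incubation: compound pre-incubation 1 h before IL-6, then 6 h stimulation at 37 °C / Control set: IL-6-only high control / Read-out: % activation relative to IL-6 control / Probe or stimulus: Interleukin-6, 33 ng/mL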
* hit, by the source's call; nt = no result given. Shown are actives, neighbours in structure and some others; about 5.1% of the full set was active somewhere.

SMILES	STAT1 blocker	APP 5'UTR act	NF-kB expr up	STAT3 inh	STAT1 activator	STAT3 activator
CC(C)N(Cc1nc(-c2ccccc2)no1)C(=O)c1ccc([N+](=O)[O-])cc1	1.4	5.8	nt	8.4	99.1	97.9
CCC(C)C(NC(N)=O)C(=O)Nc1ccc(C)c(Cl)c1 (centres undefined)	-4.1	29.6	0.87	-7.2	103.6	106.0
CCOC(=O)c1nn(-c2ccc(C)cc2)cc1O	-8.5	136.6*	4.08*	19.2	107.9	88.1
COC(=O)c1c(C)[nH]c(C(=O)/C=C/c2ccccc2)c1C	-44.9	120.6	1.55	29.1	140.1*	77.4
O=C(CSc1nc2ccccc2s1)Nc1ccc(N2CCOCC2)c(Cl)c1	-9.1	-8.0	0.87	-17.4	108.3	113.2
O=C(CNC(=S)N(CCCN1CCOCC1)Cc1cccs1)NCCCN1CCOCC1	1.1	0.1	1.13	3.9	99.0	97.0
C=CCn1c(N)c(C(=O)Nc2ccc(C)cc2)sc1=S	-33.7	-8.4	1.78	13.5	131.2*	88.8
CC1(C)CC(=O)c2sc(NC(=O)CN3CCCCC3)nc2C1	-8.4	-54.1	0.97	2.3	107.7	101.5
Brc1c(CSc2nc3ccccc3o2)nc2ncccn12	-37.1	37.1	2.48	1.5	133.7*	102.5
C/C(=N\Nc1nc2ccccc2s1)c1ccc2c(c1)OCO2	-23.3	46.6	3.37*	-3.7	120.8	100.9
CCOC(=O)c1cnn(-c2ccc(C(F)(F)F)cn2)c1N	-48.7	28.2	2.63	-6.4	144.7*	108.5
COc1cccc(N=c2oc3ccc(OC)cc3cc2-c2nc3ccccc3[nH]2)c1	-37.9	89.9	3.08	-56.5	134.8*	151.4*
Cc1sc(NC(=O)c2ccco2)c(C(c2cccnc2)N2CCN(CCO)CC2)c1C (centres undefined)	-8.1	4.3	0.85	14.8	105.7	95.7
CCCOc1ccc(-c2csc(N)n2)cc1[N+](=O)[O-]	-41.8	67.2	2.28	-23.6	138.0*	115.2
COc1ccc(NC(=O)c2oc3ccccc3c2NC(=O)c2ccc3c(c2)OCO3)cc1	3.4	-6.1	0.48	22.0	96.9	84.2
Cc1ccc(NC(=S)N/N=C2\CCCCC2C)cc1 (centres undefined)	-7.4	31.1	1.08	-4.0	107.1	102.9
CNc1ccccc1C(=O)OCC(=O)c1ccc(F)cc1	-37.9	8.4	1.62	14.8	132.5*	94.1
Cc1cc(C(c2nnnn2Cc2ccccc2)N2CCOCC2)c(C)n1-c1ccc2c(c1)OCO2 (centres undefined)	6.0	50.4	1.32	-1.1	94.5	104.2
O=C(c1ccc(Cl)cc1)c1coc2ccc(O)cc12	-8.0	128.9	8.77*	0.6	107.2	100.7
Cc1ccc(C=Nc2ccccc2C(N)=O)o1	-39.5	75.8	1.04	3.4	134.6*	97.3
COc1ccccc1-n1cnc2cc(NCc3cccs3)ccc21	-13.9	-93.1	3.34*	-18.2	112.9	116.3
O=C(CSc1nc2ccccc2o1)Nc1ccc(N2CCOCC2)c(Cl)c1	6.5	193.7*	1.28	31.1	94.0	76.3
Nc1nc(N2CCN(C(=O)c3ccco3)CC2)nc2ccccc12	-11.3	19.7	1.62	7.2	110.4	96.5
Cc1ccc(N(C(=O)c2ccn[nH]2)C(C(=O)NC2CCCC2)c2cccs2)cc1 (centres undefined)	-1.3	-14.3	1.22	9.5	99.9	96.3
O=C(COC(=O)c1ccc2c(c1)OCO2)Nc1nc(-c2ccccc2)cs1	-2.1	18.4	nt	9.5	102.3	96.9
SMILES	STAT1 blocker	APP 5'UTR act	NF-kB expr up	STAT3 inh	STAT1 activator	STAT3 activator
O=C(N/N=C/c1cccnc1)C(O)(c1ccccc1)c1ccccc1	3.1	-8.2	1.22	4.0	97.2	100.7
CCSc1nn2c(=O)c3ccccc3nc2s1	-33.5	43.3	2.4	34.2	130.8*	75.9
O=C(c1cccs1)N1CCC(c2ccccc2)C1 (centres undefined)	-37.9	68.0	2.44	-0.8	134.7*	104.3
CC(=O)Nc1sc(N/N=C\c2cccc(Cl)c2)nc1-c1cccs1	-15.1	11.2	1.02	-37.5	113.5	133.4*
CN(C)/N=C/c1ccc(OS(=O)(=O)c2ccccc2)cc1	-45.2	89.2	4.78*	0.3	139.9*	103.7
O=C1/C(=C/c2ccccn2)COc2ccccc21	3.0	-4.8	1.32	4.4	96.2	97.6
COCCn1c(C)cc(C(=O)COC(=O)c2cncc(Br)c2)c1C	-39.9	46.8	1.87	0.5	136.1*	102.7
COc1ccc(C(=O)COC(=O)c2ccc(N(C)C)cc2)cc1	-15.6	12.5	1.06	6.9	112.8	97.9
CC1(C)Cc2ccccc2-c2nnc(SCc3ccc(C#N)cc3)n21	3.3	-12.4	0.66	34.4	97.0	76.0
